Tests used:
[1] = target: Growth hormone secretagogue receptor type 1 (Homo sapiens, UniProt Q92847); test: Agonist activity at human GHS receptor expressed in H4 cells by FLIPR assay; type: functional, cell-based
[2] = system: Rattus norvegicus; test: Stimulation of growth hormone release in rat at 0.17 umol/kg, iv relative to control; type: functional
In short: (§1)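 Fasted male Wistar rats (200–250 g) were anesthetized with ketamine 30 mg/kg plus xylazine 10 mg/kg ip. They were dosed iv at 10 mL/kg in vehicle (10% ethanol, […] V/V), five rats per group. Aortic blood was drawn 15 min post-dose, and plasma rat GH was measured by radioimmunoassay. Results are given as % GH increase ± SEM versus vehicle control.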

[3] = system: Rattus norvegicus; test: Stimulation of growth hormone release in rat at 0.052 umol/kg, iv relative to control; type: functional; in short: as §1
[4] = system: Rattus norvegicus; test: Stimulation of growth hormone release in rat at 0.017 umol/kg, iv relative to control; type: functional; in short: as §1

Chain of Growth hormone secretagogue receptor type 1 (Q92847 whole entry): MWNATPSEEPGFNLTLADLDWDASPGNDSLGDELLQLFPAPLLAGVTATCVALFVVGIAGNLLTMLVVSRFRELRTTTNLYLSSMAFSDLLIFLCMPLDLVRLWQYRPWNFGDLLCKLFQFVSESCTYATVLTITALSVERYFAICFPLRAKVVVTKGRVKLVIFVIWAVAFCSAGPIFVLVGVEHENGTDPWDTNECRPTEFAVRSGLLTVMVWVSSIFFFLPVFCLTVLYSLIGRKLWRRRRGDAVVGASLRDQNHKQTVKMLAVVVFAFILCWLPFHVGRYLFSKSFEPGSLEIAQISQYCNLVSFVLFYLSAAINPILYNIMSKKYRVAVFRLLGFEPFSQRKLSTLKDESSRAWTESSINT

EC50 [1] [nM]	Intrinsic activity [1] [%]	Structure (SMILES)	Activity [2] [%]	Activity [3] [%]	Activity [4] [%]
27	> 85	CC(C)(N)C(=O)N[C@H](COCc1ccccc1)c1nnnn1CCCC(=O)NCCCO	–	–	–
2.9	> 85	CN(CCc1cccc(S(=O)(=O)CCO)c1)C(=O)CCCn1nnnc1[C@@H](COCc1ccccc1)NC(=O)C(C)(C)N	–	–	–
14.7	> 85	CC(C)(N)C(=O)N[C@H](COCc1ccccc1)c1nnnn1CCNC(=O)CCS(C)(=O)=O	–	–	–
–	> 85	CCCCNC(=O)CCCn1nnnc1[C@@H](COCc1ccccc1)NC(=O)C(C)(C)N	–	–	–
0.7	> 85	CC(C)(N)C(=O)N[C@H](COCc1ccccc1)c1nnnn1CCCC(=O)NCCOCCO	–	–	–
3.3	> 85	CC(C)(N)C(=O)N[C@H](COCc1ccccc1)c1nnnn1CCCC(=O)NCCN1CCNC1=O	–	–	–
32	> 85	CC(C)(N)C(=O)N[C@H](COCc1ccccc1)c1nnnn1CCCC(=O)NCc1ccccc1	–	–	–
0.2	> 85	CC(C)(N)C(=O)N[C@H](COCc1ccccc1)c1nnnn1CCCC(=O)NCCS(=O)(=O)CCO	1290	956	398
0.64	> 85	CC(C)(N)C(=O)N[C@H](COCc1ccccc1)c1nnnn1CCNC(=O)CCc1cccc(O)c1	–	–	–
0.2	> 85	CC(C)(N)C(=O)N[C@H](COCc1ccccc1)c1nnnn1CCCC(=O)NCCc1cccc(O)c1	606	–	–
–	> 85	CCCCCCCC(=O)OC[C@H](NC(=O)CNC(=O)[C@@H](N)CCCNC(=N)N)C(=O)N[C@@H](CO)C(=O)N[C@@H](Cc1ccccc1)C(=O)N[C@@H](CC(C)C)C(=O)N[C@@H](CO)C(=O)N1CCC[C@H]1C(=O)N[C@@H](CCC(=O)O)C(=O)N[C@@H](Cc1cnc[nH]1)C(=O)N[C@@H](CCC(N)=O)C(=O)N[C@@H](CCCCN)C(=O)N[C@@H](C)C(=O)N[C@@H](CCC(N)=O)C(=O)N[C@@H](CCC(N)=O)C(=O)N[C@@H](CCCNC(=N)N)C(=O)N[C@@H](CCCCN)C(=O)N[C@@H](CCC(=O)O)C(=O)N[C@@H](CO)C(=O)N[C@@H](CCCCN)C(=O)N[C@@H](CCCCN)C(=O)N1CCC[C@H]1C(=O)N1CCC[C@H]1C(=O)N[C@@H](C)C(=O)N[C@@H](CCCCN)C(=O)N[C@@H](CC(C)C)C(=O)N[C@@H](CCC(N)=O)C(=O)N1CCC[C@H]1C(=O)O	–	–	–
204	> 85	CC(C)(N)C(=O)N[C@H](COCc1ccccc1)c1nnnn1CCCC(=O)NCCC(=O)O	–	–	–
0.6	> 85	CC(C)(N)C(=O)N[C@H](COCc1ccccc1)c1nnnn1CCCC(=O)NCCCCCCO	522	–	–
521	> 85	CC(C)(N)C(=O)N[C@H](COCc1ccccc1)c1nnnn1CCCC(=O)N[C@H]1CC[C@H](O)CC1	–	–	–
26	> 85	CC(C)(N)C(=O)N[C@H](COCc1ccccc1)c1nnnn1CCCC(=O)NCC(F)(F)F	–	–	–
1.4	> 85	CC(C)(N)C(=O)N[C@H](COCc1ccccc1)c1nnnn1CCCC(=O)NCCS(N)(=O)=O	408	–	–
1.3	> 85	CC(C)(N)C(=O)N[C@H](COCc1ccccc1)c1nnnn1CCCC(=O)NCCCCCO	–	–	–

EC50 [1] [nM]	Intrinsic activity [1] [%]	Structure (SMILES)	Activity [2] [%]	Activity [3] [%]	Activity [4] [%]
3	> 85	CC(C)(N)C(=O)N[C@H](COCc1ccccc1)c1nnnn1CCOc1cccc(C(=O)NCCCCO)c1	–	–	–
140	> 85	CCOC(=O)CCNC(=O)CCCn1nnnc1[C@@H](COCc1ccccc1)NC(=O)C(C)(C)N	–	–	–
4.1	> 85	CC(C)(N)C(=O)N[C@H](COCc1ccccc1)c1nnnn1CCCC(=O)NCCS(C)(=O)=O	–	–	–
23	> 85	CC(C)(N)C(=O)N[C@H](COCc1ccccc1)c1nnnn1CCCC(=O)NCCc1ccccc1	–	–	–
3.1	> 85	CN(CCc1cccc(O)c1)C(=O)CCCn1nnnc1[C@@H](COCc1ccccc1)NC(=O)C(C)(C)N	–	–	–
33	> 85	CC(C)(N)C(=O)N[C@H](COCc1ccccc1)c1nnnn1CCCC(=O)NCCCc1ccccc1	–	–	–
40	> 85	CC(C)(N)C(=O)N[C@H](COCc1ccccc1)c1nnnn1CCCC(=O)NCCO	–	–	–
70	> 85	CC(C)(N)C(=O)N[C@H](COCc1ccccc1)c1nnnn1CCCC(=O)Nc1ccccc1	–	–	–
7.6	> 85	CC(C)(N)C(=O)N[C@H](COCc1ccccc1)c1nnnn1CCCC(=O)NCCC(N)=O	–	–	–
11	> 85	CC(C)(N)C(=O)N[C@H](COCc1ccccc1)c1nnnn1CCOc1ccccc1C(=O)NCCO	–	–	–
8.4	> 85	CC(C)(N)C(=O)N[C@H](COCc1ccccc1)c1nnnn1CCOc1cccc(C(=O)NCCO)c1	–	–	–
0.2	> 85	CC(C)(N)C(=O)N[C@H](COCc1ccccc1)c1nnnn1CCCC(=O)NCCSCCO	–	–	–
105	> 85	CC(C)(N)C(=O)N[C@H](COCc1ccccc1)c1nnnn1CCCC(=O)NCCc1cccc(S(=O)(=O)CCO)c1	–	–	–
–	> 85	CC(C)(N)C(=O)N[C@H](COCc1ccccc1)c1nnnn1CCOC(=O)NCCCCO	264	–	–
4.4	> 85	CC(C)(N)C(=O)N[C@H](COCc1ccccc1)c1nnnn1CCNC(=O)CCCCO	722	–	–
1.8	> 85	CC(C)(N)C(=O)N[C@H](COCc1ccccc1)c1nnnn1CCCC(=O)NCCCCO	–	–	–
0.9	> 85	CC(C)(N)C(=O)N[C@H](COCc1ccccc1)c1nnnn1CCOc1ccccc1C(=O)NCCCCO	–	–	–

Reference: ChEMBL document CHEMBL1144840, “Tetrazole based amides as growth hormone secretagogues” (Bioorg Med Chem Lett, 2008)
